Reference: ChEMBL document CHEMBL2021898, “Prenylated acylphloroglucinols, chipericumins A-D, from Hypericum chinense” (J Nat Prod, 2012)

Columns and labels:
[1] = test system: L1210; assay: Cytotoxicity against mouse L1210 cells incubated for 48 hrs at 37 degC; assay type: functional, cell-based; conditions: L1210, 48 h
Summary of the method: (§1)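 Human epidermoid carcinoma KB and murine leukemia L1210 cells were cultured with test compounds at various concentrations, dissolved in 1% DMSO, in 100 μL medium at 37 °C for 48 h. IC50 was taken from a plot of log concentration against growth rate of treated cells. Paclitaxel was the positive control.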

[2] = test system: Bacillus subtilis; assay: Antimicrobial activity against Bacillus subtilis by broth micro-dilution method; assay type: functional
[3] = test system: Micrococcus luteus; assay: Antimicrobial activity against Micrococcus luteus by broth micro-dilution method; assay type: functional
[4] = test system: Aspergillus niger; assay: Antimicrobial activity against Aspergillus niger by broth micro-dilution method; assay type: functional, organism-based
[5] = test system: Trichophyton mentagrophytes; assay: Antimicrobial activity against Trichophyton mentagrophytes by broth micro-dilution method; assay type: functional, organism-based
[6] = test system: KB; assay: Cytotoxicity against human KB cells incubated for 48 hrs at 37 degC; assay type: functional, cell-based; summary of the method: as §1
[7] = test system: Staphylococcus aureus; assay: Antimicrobial activity against Staphylococcus aureus by broth micro-dilution method; assay type: functional
[8] = test system: Cryptococcus neoformans; assay: Antimicrobial activity against Cryptococcus neoformans by broth micro-dilution method; assay type: functional, organism-based
[9] = test system: Candida albicans; assay: Antimicrobial activity against Candida albicans by broth micro-dilution method; assay type: functional, organism-based
[10] = test system: Escherichia coli; assay: Antimicrobial activity against Escherichia coli by broth micro-dilution method; assay type: functional

| SMILES | IC50 [1] | MIC [2] [µg/mL] | MIC [3] [µg/mL] | IC50 [4] [µg/mL] | IC50 [5] [µg/mL] | IC50 [6] | MIC [7] [µg/mL] | IC50 [8] [µg/mL] | IC50 [9] [µg/mL] | MIC [10] [µg/mL] |
| --- | --- | --- | --- | --- | --- | --- | --- | --- | --- | --- |
| CC(C)C(=O)C1=C2O[C@H](C(C)(C)O)C[C@]2(C)C(=O)[C@]2(C[C@H]3[C@@H](CC[C@@]3(C)O)[C@](C)(O)C2)C1=O (relative stereo) | > 10 µg/mL | > 32 | > 32 | > 32 | > 32 | > 10 µg/mL | > 32 | > 32 | > 32 | > 32 |
| CC(C)=CC[C@]1(C)C(=O)[C@@]2(C[C@H]3[C@@H](CC[C@@]3(C)O)[C@](C)(O)C2)C(=O)C(C(=O)C(C)C)=C1O (relative stereo) | > 10 µg/mL | > 32 | > 32 | > 32 | > 32 | > 10 µg/mL | > 32 | > 32 | > 32 | > 32 |
| CCC(C)C(=O)C1=C(O)[C@@](C)(CC=C(C)C)C(=O)[C@@]2(C[C@H]3[C@@H](CC[C@@]3(C)O)[C@](C)(O)C2)C1=O (relative stereo) | > 10 µg/mL | > 32 | > 32 | > 32 | > 32 | > 10 µg/mL | > 32 | > 32 | > 32 | > 32 |
| CCC(C)C(=O)C1=C2O[C@H](C(C)(C)O)C[C@]2(C)C(=O)[C@]2(C[C@H]3[C@@H](CC[C@@]3(C)O)[C@](C)(O)C2)C1=O (some centres not stated) [CHIPERICUMIN B] | > 10 µg/mL | > 32 | > 32 | > 32 | > 32 | > 10 µg/mL | > 32 | > 32 | > 32 | > 32 |
| CC(=O)O[C@H]1C(=O)[C@@]2(C)[C@H]([C@H](OC(=O)c3ccccc3)[C@]3(O)C[C@H](OC(=O)[C@H](O)[C@@H](NC(=O)c4ccccc4)c4ccccc4)C(C)=C1C3(C)C)[C@]1(OC(C)=O)CO[C@@H]1C[C@@H]2O [PACLITAXEL] | 120 nM |  |  |  |  | 4.5 nM |  |  |  |  |
